Laboratory results: ChEMBL document CHEMBL4351006, “A new exploration towards aminothiazolquinolone oximes as potentially multi-targeting antibacterial agents: Design, synthesis and evaluation acting on microbes, DNA, HSA and topoisomerase IV” (Eur J Med Chem, 2019)
Values after ≈ are worked out from the molar mass of the structure shown. Active and inactive are the calls of the source. The calls are words filed in the database; no cut-off is given here.

Tests used:
Staphylococcus aureus [1] = experiment: Antibacterial activity against methicillin resistant Staphylococcus aureus N315 assessed as reduction in bacterial cell viability incubated for 24 hrs by two fold serial dilution method; assay type: functional; details: N315, 24 h
Method in brief: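 MIC by two-fold serial dilution following CLSI, with chloromycin and norfloxacin as reference drugs.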

Enterococcus faecalis = experiment: Antibacterial activity against Enterococcus faecalis assessed as reduction in bacterial cell viability incubated for 24 hrs by two fold serial dilution method; assay type: functional
Method in brief: (§1)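 Broth two-fold serial dilution run to CLSI guidelines. Chloromycin, norfloxacin and fluconazole served as reference drugs.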

Staphylococcus aureus [2] = experiment: Antibacterial activity against Staphylococcus aureus assessed as reduction in bacterial cell viability incubated for 24 hrs by two fold serial dilution method; assay type: functional; method in brief: as §1
Staphylococcus aureus [3] = experiment: Antibacterial activity against Staphylococcus aureus ATCC 25923 assessed as reduction in bacterial cell viability incubated for 24 hrs by two fold serial dilution method; assay type: functional; details: ATCC 25923, 24 h; method in brief: as §1
Staphylococcus aureus [4] = experiment: Antibacterial activity against Staphylococcus aureus ATCC 29213 assessed as reduction in bacterial cell viability incubated for 24 hrs by two fold serial dilution method; assay type: functional; details: ATCC 29213, 24 h; method in brief: as §1
Klebsiella pneumoniae [5] = experiment: Antibacterial activity against Klebsiella pneumoniae assessed as reduction in bacterial cell viability incubated for 24 hrs by two fold serial dilution method; assay type: functional; method in brief: as §1
Escherichia coli [6] = experiment: Antibacterial activity against Escherichia coli ATCC 25922 assessed as reduction in bacterial cell viability incubated for 24 hrs by two fold serial dilution method; assay type: functional; details: ATCC 25922, 24 h; method in brief: as §1
Escherichia coli [7] = experiment: Antibacterial activity against Escherichia coli assessed as reduction in bacterial cell viability incubated for 24 hrs by two fold serial dilution method; assay type: functional; method in brief: as §1
Pseudomonas aeruginosa [8] = experiment: Antibacterial activity against Pseudomonas aeruginosa assessed as reduction in bacterial cell viability incubated for 24 hrs by two fold serial dilution method; assay type: functional; method in brief: as §1
Pseudomonas aeruginosa [9] = experiment: Antibacterial activity against Pseudomonas aeruginosa ATCC 27853 assessed as reduction in bacterial cell viability incubated for 24 hrs by two fold serial dilution method; assay type: functional; details: ATCC 27853, 24 h; method in brief: as §1
Acinetobacter baumannii = experiment: Antibacterial activity against Acinetobacter baumannii assessed as reduction in bacterial cell viability incubated for 24 hrs by two fold serial dilution method; assay type: functional; method in brief: as §1
Candida albicans [10] = experiment: Antifungal activity against Candida albicans assessed as reduction in fungal cell viability incubated for 24 hrs by two fold serial dilution method; assay type: functional; method in brief: as §1
Candida albicans [11] = experiment: Antifungal activity against Candida albicans ATCC 90023 assessed as reduction in fungal cell viability incubated for 24 hrs by two fold serial dilution method; assay type: functional; details: ATCC 90023, 24 h; method in brief: as §1
Candida tropicalis [12] = experiment: Antifungal activity against Candida tropicalis assessed as reduction in fungal cell viability incubated for 24 hrs by two fold serial dilution method; assay type: functional; method in brief: as §1
Aspergillus fumigatus = experiment: Antifungal activity against Aspergillus fumigatus assessed as reduction in fungal cell viability incubated for 24 hrs by two fold serial dilution method; assay type: functional; method in brief: as §1
Staphylococcus aureus [13] = experiment: Potency index, ratio of MIC of chloromycin to MIC of compound for antibacterial activity against methicillin resistant Staphylococcus aureus N315 assessed as reduction in bacterial cell viability incubated for 24 hrs by two fold serial dilution method; assay type: functional
Staphylococcus aureus [14] = experiment: Potency index, ratio of MIC of norfloxacin to MIC of compound for antibacterial activity against methicillin resistant Staphylococcus aureus N315 assessed as reduction in bacterial cell viability incubated for 24 hrs by two fold serial dilution method; assay type: functional
Staphylococcus aureus [15] = experiment: Antibacterial activity against methicillin resistant Staphylococcus aureus assessed as fold change after 16 serial passages at 0.5 times of MIC incubated for 12 hrs by sequential passaging method; assay type: functional
Staphylococcus aureus [16] = experiment: Antibacterial activity against methicillin resistant Staphylococcus aureus assessed as change in drug resistance after 16 serial passages in presence of cefixime at 0.5 times of MIC incubated for 12 hrs by serial dilution method; assay type: functional, organism-based
[17] = Cytotoxicity against human A549 cells assessed as cell viability upto 139.52 uM incubated for 24 hrs by MTT assay relative to control; assay type: cell-based; details: read-out: Activity
Method in brief: (§2)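 MTT viability assay in A549 and BEAS-2B cells, with doxorubicin at 0.50 μM as positive control. Viability is plotted with standard deviation from three independent experiments.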

[18] = Cytotoxicity against human BEAS2B cells assessed as cell viability upto 139.52 uM incubated for 24 hrs by MTT assay relative to control; assay type: cell-based; details: BEAS-2B cells, read-out: Activity; method in brief: as §2
Staphylococcus aureus [19] = experiment: Induction of membrane permeabilization in methicillin resistant Staphylococcus aureus assessed as increase in fluorescence intensity at 12 times of MIC incubated for 2 hr by propidium iodide staining based fluorescence microscopy; assay type: functional, organism-based
Method in brief: (§3)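 MRSA cells were treated with the compound and stained with propidium iodide, which enters cells with damaged membranes and fluoresces on binding DNA. Fluorescence intensity was followed over time against untreated bacteria.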

Calf thymus DNA [20] = experiment: Binding affinity to calf thymus DNA by UV-visible spectrophotometric method; assay type: nucleic-acid assay; details: Bos taurus
Calf thymus DNA [21] = experiment: Competitive binding affinity to calf thymus DNA assessed as inhibition of binding of neutral red by UV-visible spectrophotometric method; assay type: nucleic-acid assay; details: Bos taurus
Albumin [22] = target: T1, Albumin (Homo sapiens, UniProt P02768); experiment: Binding affinity to HSA assessed as Stern-Volmer quenching constant at 286 K by fluorescence spectroscopy; assay type: ADME; details: isolated protein
Albumin [23] = target: T1, Albumin; experiment: Binding affinity to HSA assessed as Stern-Volmer quenching constant at 298 K by fluorescence spectroscopy; assay type: ADME; details: isolated protein
Albumin [24] = target: T1, Albumin; experiment: Binding affinity to HSA assessed as Stern-Volmer quenching constant at 310 K by fluorescence spectroscopy; assay type: ADME; details: isolated protein
Albumin [25] = target: T1, Albumin; experiment: Binding affinity to HSA assessed as quenching constant at 286 K by fluorescence spectroscopy; assay type: ADME; details: isolated protein
Albumin [26] = target: T1, Albumin; experiment: Binding affinity to HSA assessed as quenching constant at 298 K by fluorescence spectroscopy; assay type: ADME; details: isolated protein
Albumin [27] = target: T1, Albumin; experiment: Binding affinity to HSA assessed as quenching constant at 310 K by fluorescence spectroscopy; assay type: ADME; details: isolated protein
Albumin [28] = target: T1, Albumin; experiment: Binding affinity to HSA assessed as binding constant at 286 K by fluorescence spectroscopy based Scatchard method; assay type: ADME; details: isolated protein
Albumin [29] = target: T1, Albumin; experiment: Binding affinity to HSA assessed as binding constant at 298 K by fluorescence spectroscopy based Scatchard method; assay type: ADME; details: isolated protein
Albumin [30] = target: T1, Albumin; experiment: Binding affinity to HSA assessed as binding constant at 310 K by fluorescence spectroscopy based Scatchard method; assay type: ADME; details: isolated protein
Albumin [31] = target: T1, Albumin; experiment: Binding affinity to HSA assessed as change in enthalpy at 298 K by Van't Hoff plot analysis; assay type: ADME; details: isolated protein
Albumin [32] = target: T1, Albumin; experiment: Binding affinity to HSA assessed as change in gibbs free energy at 286 K by Van't Hoff plot analysis; assay type: ADME; details: isolated protein
Albumin [33] = target: T1, Albumin; experiment: Binding affinity to HSA assessed as change in gibbs free energy at 298 K by Van't Hoff plot analysis; assay type: ADME; details: isolated protein
Albumin [34] = target: T1, Albumin; experiment: Binding affinity to HSA assessed as change in gibbs free energy at 310 K by Van't Hoff plot analysis; assay type: ADME; details: isolated protein
Albumin [35] = target: T1, Albumin; experiment: Binding affinity to HSA assessed as change in entropy at 298 K by Van't Hoff plot analysis; assay type: ADME; details: isolated protein
Staphylococcus aureus [36] = experiment: Antibacterial activity against methicillin resistant Staphylococcus aureus N315 assessed as reduction in bacterial cell viability in presence of cefixime incubated for 24 hrs by two fold serial dilution method; assay type: functional; details: N315, 24 h
Staphylococcus aureus [37] = experiment: Antibacterial activity against Staphylococcus aureus assessed as reduction in bacterial cell viability in presence of cefixime incubated for 24 hrs by two fold serial dilution method; assay type: functional
Klebsiella pneumoniae [38] = experiment: Antibacterial activity against Klebsiella pneumoniae assessed as reduction in bacterial cell viability in presence of cefixime incubated for 24 hrs by two fold serial dilution method; assay type: functional
Staphylococcus aureus [39] = experiment: Synergistic antibacterial activity against Staphylococcus aureus assessed as FICI in presence of cefixime incubated for 24 hrs by two fold serial dilution method; assay type: functional
Klebsiella pneumoniae [40] = experiment: Synergistic antibacterial activity against Klebsiella pneumoniae assessed as FICI in presence of cefixime incubated for 24 hrs by two fold serial dilution method; assay type: functional
Staphylococcus aureus [41] = experiment: Induction of membrane permeabilization in methicillin resistant Staphylococcus aureus assessed as increase in fluorescence intensity steady state at 12 times of MIC after 100 mins by propidium iodide staining based fluorescence microscopy; assay type: functional, organism-based; method in brief: as §3
Candida albicans [42] = experiment: Synergistic antifungal activity against Candida albicans assessed as FICI in presence of fluconazole incubated for 24 hrs by two fold serial dilution method
Candida tropicalis [43] = experiment: Synergistic antifungal activity against Candida tropicalis assessed as FICI in presence of fluconazole incubated for 24 hrs by two fold serial dilution method
Candida parapsilosis = experiment: Antifungal activity against Candida parapsilosis ATCC 22019 assessed as reduction in fungal cell viability incubated for 24 hrs by two fold serial dilution method; details: Lodderomyces parapsilosis, ATCC 22019, 24 h
Candida albicans [44] = experiment: Antifungal activity against Candida albicans assessed as reduction in fungal cell viability in presence of fluconazole incubated for 24 hrs by two fold serial dilution method
Candida tropicalis [45] = experiment: Antifungal activity against Candida tropicalis assessed as reduction in fungal cell viability in presence of fluconazole incubated for 24 hrs by two fold serial dilution method

T1 sequence (P02768 whole entry): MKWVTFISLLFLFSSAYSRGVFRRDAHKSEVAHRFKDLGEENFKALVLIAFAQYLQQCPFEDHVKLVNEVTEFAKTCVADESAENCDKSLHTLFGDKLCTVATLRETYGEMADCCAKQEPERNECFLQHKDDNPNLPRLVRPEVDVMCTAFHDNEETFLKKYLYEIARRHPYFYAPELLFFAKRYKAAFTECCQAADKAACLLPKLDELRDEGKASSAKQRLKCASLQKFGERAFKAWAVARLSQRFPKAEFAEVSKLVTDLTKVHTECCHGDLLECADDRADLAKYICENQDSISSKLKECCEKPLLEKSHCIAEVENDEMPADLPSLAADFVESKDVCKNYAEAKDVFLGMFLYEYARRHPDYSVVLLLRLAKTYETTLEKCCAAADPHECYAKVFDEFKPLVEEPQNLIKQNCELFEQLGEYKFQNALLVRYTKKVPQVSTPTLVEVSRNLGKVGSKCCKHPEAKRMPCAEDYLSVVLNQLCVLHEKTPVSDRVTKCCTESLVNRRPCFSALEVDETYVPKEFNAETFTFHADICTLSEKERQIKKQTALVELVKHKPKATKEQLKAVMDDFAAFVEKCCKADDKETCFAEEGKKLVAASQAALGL

CCn1cc(-c2csc(N)n2)c(=O)c2cc(F)c(N3CCN(C/C(C)=N/OC)CC3)cc21
MIC (Staphylococcus aureus [1]): 9 µM (≈ 4.13 µg/mL) | MIC (Enterococcus faecalis): 70 µM (≈ 32.1 µg/mL) | MIC (Staphylococcus aureus [2]): 35 µM (≈ 16 µg/mL) | MIC (Staphylococcus aureus [3]): 17 µM (≈ 7.8 µg/mL) | MIC (Staphylococcus aureus [4]): 140 µM (≈ 64.2 µg/mL) | MIC (Klebsiella pneumoniae [5]): 70 µM (≈ 32.1 µg/mL) | MIC (Escherichia coli [6]): 35 µM (≈ 16 µg/mL) | MIC (Escherichia coli [7]): 70 µM (≈ 32.1 µg/mL) | MIC (Pseudomonas aeruginosa [8]): 70 µM (≈ 32.1 µg/mL) | MIC (Pseudomonas aeruginosa [9]): 35 µM (≈ 16 µg/mL) | MIC (Acinetobacter baumannii): 279 µM (≈ 128 µg/mL) | MIC (Candida albicans [10]): 70 µM (≈ 32.1 µg/mL) | MIC (Candida albicans [11]): 17 µM (≈ 7.8 µg/mL) | MIC (Candida tropicalis [12]): 70 µM (≈ 32.1 µg/mL) | MIC (Aspergillus fumigatus): 35 µM (≈ 16 µg/mL) | Ratio (Staphylococcus aureus [13]): 5 | Ratio (Staphylococcus aureus [14]): 2 | fold change (FC) (Staphylococcus aureus [15]): inactive | Activity (Staphylococcus aureus [16]): inactive | viability at 24 h [17]: > 75% | viability at 24 h [18]: > 75% | Activity (Staphylococcus aureus [19]): Active | K (Calf thymus DNA [20]): 2.51 ×10⁴ L/mol | Activity (Calf thymus DNA [21]): Active | KSV (Albumin [22]): 1.89 ×10⁵ L/mol | KSV (Albumin [23]): 1.79 ×10⁵ L/mol | KSV (Albumin [24]): 1.57 ×10⁵ L/mol | Kq (Albumin [25]): 2.95 ×10¹³ L/mol/s | Kq (Albumin [26]): 2.8 ×10¹³ L/mol/s | Kq (Albumin [27]): 2.45 ×10¹³ L/mol/s | Kb (Albumin [28]): 1.81 ×10⁵ L/mol | Kb (Albumin [29]): 1.63 ×10⁵ L/mol | Kb (Albumin [30]): 1.44 ×10⁵ L/mol | deltaH (Albumin [31]): -6.9355 kcal/mol | deltaG (Albumin [32]): -6.5084 kcal/mol | deltaG (Albumin [33]): -6.4904 kcal/mol | deltaG (Albumin [34]): -6.4725 kcal/mol | deltaS (Albumin [35]): -6.247 J/mol.K | MIC (Staphylococcus aureus [36]): 4.36 µM | MIC (Staphylococcus aureus [37]): 8.72 µM | MIC (Klebsiella pneumoniae [38]): 8.72 µM | fractional inhibitory concentration index (FICI) (Staphylococcus aureus [39]): 0.5 | fractional inhibitory concentration index (FICI) (Klebsiella pneumoniae [40]): 0.625 | Activity (Staphylococcus aureus [41]): Active | fractional inhibitory concentration index (FICI) (Candida albicans [42]): 0.281 | fractional inhibitory concentration index (FICI) (Candida tropicalis [43]): 1.25 | MIC (Candida parapsilosis): 70 µM (≈ 32.1 µg/mL) | MIC (Candida albicans [44]): 2.18 µM | MIC (Candida tropicalis [45]): 17.4 µM
